Reference: ChEMBL document CHEMBL4706480, “Pyridin-2(1H)one derivatives: A possible new class of therapeutics for mechanical allodynia” (Eur J Med Chem, 2020)
Active and inactive are the calls of the source. The rule behind the calls is not given here.

Tests used:
Rattus norvegicus [1] = assay: Anti-allodynic activity in complete freund's adjuvant-induced rat inflammatory pain model assessed as inflammatory mechanical allodynia pretreated at 100 uM intra-cisternally administerd 30 min before CFA injection; format: functional, organism-based
Summary of the method: (§1)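 Rats briefly anesthetized (<2 min, 2% isoflurane by mask), given intracisternal 5 μL compound (100 μM) or vehicle (saline + 1% DMSO) 30 min before subcutaneous CFA (25 μL, 2.5 mg/kg) into right vibrissa pad. Static mechanical allodynia tested with 6-g von Frey filament on face every 15 or 30 min over 120 min; allodynic score 0–4 (Vos). n=4–6 rats.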

Rattus norvegicus [2] = assay: Anti-allodynic activity in complete freund's adjuvant-induced rat inflammatory pain model assessed as inflammatory mechanical allodynia pretreated at 100 uM intra-cisternally administerd 30 min before CFA injection measured 120 min after CFA injection relative to control; format: functional; conditions: 0.5 h; summary of the method: as §1
[3] = target: Protein kinase C gamma type (Homo sapiens) (UniProt P05129); assay: Inhibition of PKC-gamma (unknown origin) assessed as residual activity at 10 uM
Rattus norvegicus [4] = assay: Anti-allodynic activity in complete freund's adjuvant-induced rat inflammatory pain model assessed as inflammatory mechanical allodynia pretreated at 0.17 ug intra-cisternally administerd 30 min before CFA injection relative to control; format: functional; conditions: dose 0.17 µg, 0.5 h; summary of the method: as §1
Rattus norvegicus [5] = assay: Anti-allodynic activity in constriction injury-induced rat neuropathic mechanic allodynia model assessed as inflammatory mechanical allodynia at 0.17 ug intra-cisternally administered on day 14 after injury; format: functional, organism-based; conditions: dose 0.17 µg, in the assay text read “static mechanical allodynia” for “inflammatory mechanical allodynia”
Summary of the method: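 Neuropathic model: infraorbital nerve chronic constriction (two loose 4/0 chromic catgut ligatures 1 mm apart, chloral hydrate 400 mg/kg i.p. anesthesia). On day 14, once stable allodynia present, intracisternal 5 μL compound (100 μM) or vehicle (saline + 1% DMSO) under brief isoflurane. Face stimulated with 6-g von Frey filament; allodynic score 0–4; n=5/group; mean ± s.e.m.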

[6] = target: Mitogen-activated protein kinase 14 (Homo sapiens) (UniProt Q16539); assay: Inhibition of p38alpha MAPK (unknown origin) assessed as residual activity at 10 uM
Sequence of Mitogen-activated protein kinase 14 (Homo sapiens) (Q16539 whole entry): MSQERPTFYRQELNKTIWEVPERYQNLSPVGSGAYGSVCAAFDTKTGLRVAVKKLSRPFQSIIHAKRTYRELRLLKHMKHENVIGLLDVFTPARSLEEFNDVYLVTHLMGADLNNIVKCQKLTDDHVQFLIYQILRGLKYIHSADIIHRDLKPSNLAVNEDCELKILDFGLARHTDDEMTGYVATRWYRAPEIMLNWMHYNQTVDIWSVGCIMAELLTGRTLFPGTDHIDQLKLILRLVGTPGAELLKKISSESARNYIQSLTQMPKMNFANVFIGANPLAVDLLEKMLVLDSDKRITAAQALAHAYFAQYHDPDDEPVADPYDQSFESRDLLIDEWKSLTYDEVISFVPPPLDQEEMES

Rattus norvegicus [7] = assay: Anti-allodynic activity in complete freund's adjuvant-induced rat inflammatory pain model assessed as inflammatory mechanical allodynia pretreated at 0.15 ug intra-cisternally administerd 30 min before CFA injection relative to control; format: functional; conditions: dose 0.15 µg, 0.5 h; summary of the method: as §1

| Structure (SMILES) | inhibition (Rattus norvegicus [1]) | Activity [3] [%] | further results |
| --- | --- | --- | --- |
| O=c1[nH]cc(Nc2ccccc2)cc1-c1ccccc1Cl | Active | – | – |
| O=c1[nH]cc(Nc2ccccc2)cc1-c1ccncc1 | Active | > 85 | inhibition in vivo at 100 µM (Rattus norvegicus [2]): 90% |
| O=c1[nH]cc(Nc2ccccc2)cc1-c1ccc(O)cc1 | Active | – | – |
| Cc1ccc(-c2cc(Nc3ccccc3)c[nH]c2=O)cc1 | Active | – | – |
| O=c1[nH]cc(Nc2ccccc2)cc1-c1ccccc1Br | Active | – | inhibition (INH) (Rattus norvegicus [4]): 99%; inhibition (Rattus norvegicus [5]): Active; Activity [6]: 19% |
| O=c1[nH]cc(Nc2ccccc2)cc1-c1ccccc1 | Active | > 85 | – |
| CC(=O)c1cccc(-c2cc(Nc3ccccc3)c[nH]c2=O)c1 | Active | – | – |
| NC(=O)c1ccccc1-c1cc(Nc2ccccc2)c[nH]c1=O | Active | – | – |
| O=c1[nH]cc(Nc2ccccc2)cc1-c1ccc(OC(F)(F)F)cc1 | Active | – | – |
| O=c1[nH]cc(Nc2ccccc2)cc1-c1ccc(F)cc1F | Active | – | – |
| O=c1[nH]cc(Nc2ccccc2)cc1-c1c[nH]c2ccccc12 | – | > 85 | – |
| O=c1[nH]cc(Nc2ccccc2)cc1-c1cccc2cccnc12 | Active | > 85 | – |
| O=c1[nH]cc(Nc2ccccc2)cc1-c1cccc2[nH]ccc12 | Active | – | inhibition (INH) (Rattus norvegicus [7]): 98% |
| O=c1[nH]cc(Nc2ccccc2)cc1-c1ccnc2ccccc12 | Active | – | – |
| O=c1[nH]cc(Nc2ccccc2)cc1-c1cncnc1 | Active | > 85 | – |
| O=c1[nH]cc(Nc2ccccc2)cc1-c1cccc2cnccc12 | – | > 85 | – |
| CCOC(=O)c1ccccc1-c1cc(Nc2ccccc2)c[nH]c1=O | Active | – | – |
| NC(=O)c1ccc(-c2cc(Nc3ccccc3)c[nH]c2=O)cc1 | Active | – | – |
| COC(=O)c1ccc(-c2cc(Nc3ccccc3)c[nH]c2=O)cc1 | Active | – | – |
| O=c1[nH]cc(Nc2ccccc2)cc1-c1ccc(C(F)(F)F)cc1 | Active | – | – |
| O=c1[nH]cc(Nc2ccccc2)cc1-c1ccc(F)cc1 | Active | > 85 | – |
| O=c1[nH]cc(Nc2ccccc2)cc1-c1cccc(Cl)c1 | Active | – | – |
| O=c1[nH]cc(Nc2ccccc2)cc1-c1ccccc1[N+](=O)[O-] | Active | – | – |
